We go through 17 molecules from ChEMBL document CHEMBL1157900, “Bivalent 5,8,9,13b-tetrahydro-6H-isoquino[1,2-a]isoquinolines and -isoquinolinium salts: novel heterocyclic templates for butyrylcholinesterase inhibitors” (Bioorg Med Chem Lett, 2010).

The structures appear in SMILES notation. Calls of active or inactive are those of the source. No cut-off for these calls is given here. Where only a bound is given, the exact number is not on record here.

Series [1] is described as follows: Cytotoxicity against human U87MG cells assessed as cell viability after 24 hrs by MTT assay. The format is cell-based, U-87MG ATCC. In outline: (§1)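 Photometric MTT cell-viability readout after compound exposure of human neuronal (SH-SY5Y) or glial (MG-U87) cells. CC50 reported as mean ± SD of at least three experiments, each run in triplicate.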
In general terms: Tetrazolium assays rely on reduction of a dye to a coloured formazan, in cell work by metabolically active cells.

In another series the target is Acetylcholinesterase (Electrophorus electricus, UniProt O42275). In words: Inhibition of Electric eel AChE after 2 mins by colorimetric Ellman assay. (In general: DTNB colorimetry detects thiols as they appear.)
Sequence of Acetylcholinesterase (O42275 whole entry): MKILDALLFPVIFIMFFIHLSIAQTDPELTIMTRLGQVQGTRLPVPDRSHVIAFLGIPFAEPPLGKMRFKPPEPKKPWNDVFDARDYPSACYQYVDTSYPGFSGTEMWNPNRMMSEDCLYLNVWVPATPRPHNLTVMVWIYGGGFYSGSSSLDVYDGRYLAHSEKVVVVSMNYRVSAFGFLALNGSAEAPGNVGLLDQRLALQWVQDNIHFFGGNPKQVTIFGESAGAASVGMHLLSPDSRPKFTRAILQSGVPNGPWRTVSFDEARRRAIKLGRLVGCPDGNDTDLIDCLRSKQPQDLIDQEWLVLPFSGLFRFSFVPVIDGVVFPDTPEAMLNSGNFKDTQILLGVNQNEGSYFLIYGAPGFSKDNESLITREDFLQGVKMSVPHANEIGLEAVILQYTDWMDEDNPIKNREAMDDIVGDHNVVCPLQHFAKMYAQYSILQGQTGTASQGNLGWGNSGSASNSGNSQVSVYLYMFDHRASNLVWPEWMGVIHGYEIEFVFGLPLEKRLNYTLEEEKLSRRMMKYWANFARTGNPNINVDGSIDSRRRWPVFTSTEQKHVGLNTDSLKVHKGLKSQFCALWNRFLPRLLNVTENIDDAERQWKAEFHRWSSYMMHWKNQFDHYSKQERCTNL
A further series deals with Cholinesterase (Equus caballus, UniProt P81908). In words: Inhibition of Equine serum BChE after 2 mins by colorimetric Ellman assay.
Sequence of Cholinesterase (P81908 whole entry): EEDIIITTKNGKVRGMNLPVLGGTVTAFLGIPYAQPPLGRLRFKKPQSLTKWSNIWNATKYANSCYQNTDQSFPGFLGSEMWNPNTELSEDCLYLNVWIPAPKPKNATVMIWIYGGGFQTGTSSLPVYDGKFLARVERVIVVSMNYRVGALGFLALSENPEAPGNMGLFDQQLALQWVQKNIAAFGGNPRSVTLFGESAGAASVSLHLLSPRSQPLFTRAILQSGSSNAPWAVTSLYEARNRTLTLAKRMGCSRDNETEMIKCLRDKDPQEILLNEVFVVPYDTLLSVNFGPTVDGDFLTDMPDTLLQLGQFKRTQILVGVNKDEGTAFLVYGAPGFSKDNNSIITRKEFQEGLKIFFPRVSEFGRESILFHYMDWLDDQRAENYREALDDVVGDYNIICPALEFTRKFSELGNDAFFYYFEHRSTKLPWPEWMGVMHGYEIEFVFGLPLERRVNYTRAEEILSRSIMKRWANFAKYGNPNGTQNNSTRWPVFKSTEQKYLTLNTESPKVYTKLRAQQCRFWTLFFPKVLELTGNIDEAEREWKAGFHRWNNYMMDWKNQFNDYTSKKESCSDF
A short description of series [2]: Selectivity ratio of IC50 for Electric eel AChE to IC50 for equine serum BChE.
The nature of series [3]: Cytotoxicity against human SH-SY5Y cells assessed as cell viability after 24 hrs by MTT assay. The format is cell-based. In outline: as §1
Series [4] concerns the target Cholinesterase (Equus caballus) (UniProt P81908). In words: Competitive inhibition of Equine serum BChE by Lineweaver-Burke plot. The gist of the method:
(§2)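 Equine serum BChE. Substrate-velocity curves were recorded at various substrate concentrations, each at several fixed inhibitor concentrations. Data were plotted as reciprocal velocity against reciprocal substrate concentration (Lineweaver-Burk). Km was taken as the negative reciprocal of the x-intercept and Vmax as the reciprocal of the y-intercept, then compared across inhibitor concentrations.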

For series [5] the target is unchanged. Kind of series: Reversible inhibition of Equine serum BChE by Lineweaver-Burke plot. The gist of the method:
as §2

Sequence of Cholinesterase (Equus caballus) (P81908 whole entry): as above

As to `c1ccc2c(c1)CCN1CCc3cc(OCCCCCCCCCCCCOc4ccc5c(c4)CCN4CCc6ccccc6C54)ccc3C21` (centres undefined), the CC50 (commonly the concentration that lowers cell viability or growth by half) at 24 h in series [1] was determined as 46.6 µM. Moreover, the IC50 at Acetylcholinesterase (read-out: IC50) came out at 4.1 µM; on Cholinesterase (read-out: IC50), 0.92 µM. Further, in series [2], the Ratio IC50 came to 4.2.
Consider `COc1ccc2c(c1)CCN(C)CCc1ccccc1C2`, for which the IC50 on Acetylcholinesterase (read-out: IC50) and on Cholinesterase (read-out: IC50) was greater than 10000 µM throughout.
For the molecule `c1ccc2c(c1)CCN1CCc3cc(OCCCCCCOc4ccc5c(c4)CCN4CCc6ccccc6C54)ccc3C21` (centres undefined), the CC50 at 24 h in series [1] came out at 20.7 µM; in series [3] it was 7.4 µM. The IC50 was found to be 0.69 µM at Acetylcholinesterase (read-out: IC50) and 0.014 µM at Cholinesterase (read-out: IC50). The Ratio IC50 in series [2] was 48.9. The inhibition entry in series [4] and in series [5] was “Active” in each case.
For `CN1CCc2ccccc2Cc2ccc(OCCCCCCCCOc3ccc4c(c3)CCN(C)CCc3ccccc3C4)cc2CC1`, the values for the IC50 at Acetylcholinesterase (read-out: IC50) and on Cholinesterase (read-out: IC50) were 2 µM and 0.21 µM, respectively. Moreover, the Ratio IC50 in series [2] came out at 9.9.
Regarding `C[N+]12CCc3ccccc3C1c1ccc(OCCCCCCCCCCCCOc3ccc4c(c3)CC[N+]3(C)CCc5ccccc5C43)cc1CC2` (centres undefined), the IC50 on Acetylcholinesterase (read-out: IC50) is 0.12 µM; on Cholinesterase (read-out: IC50), 0.036 µM; on Cholinesterase (read-out: pIC50 (converted)), 0.0353 µM. Also, the Ratio IC50 in series [2] is 3.4.
Regarding `c1ccc2c(c1)CCN1CCc3cc(OCCCCOc4ccc5c(c4)CCN4CCc6ccccc6C54)ccc3C21` (centres undefined), the CC50 at 24 h in series [1] stood at 19.5 µM; in series [3] it was 6.35 µM. Moreover, the IC50 on Acetylcholinesterase (read-out: IC50) is 1.1 µM; on Cholinesterase (read-out: IC50), 0.017 µM. Further, the Ratio IC50 in series [2] stood at 76.2.
Regarding `C[N+]12CCc3ccccc3C1c1ccc(OCCCCCCCCOc3ccc4c(c3)CC[N+]3(C)CCc5ccccc5C43)cc1CC2` (centres undefined), the IC50 turned out to be 0.28 µM at Acetylcholinesterase (read-out: IC50) and 0.11 µM on Cholinesterase (read-out: IC50). Further, in series [2], the Ratio IC50 worked out at 2.5.
Take `C[N+]12CCc3ccccc3C1c1ccc(OCCCOc3ccc4c(c3)CC[N+]3(C)CCc5ccccc5C43)cc1CC2` (centres undefined): the IC50 on Acetylcholinesterase (read-out: IC50) stood at 0.45 µM; at Cholinesterase (read-out: IC50) it was 0.16 µM.
As for `c1ccc2c(c1)CCN1CCc3cc(OCCCCCOc4ccc5c(c4)CCN4CCc6ccccc6C54)ccc3C21` (centres undefined), the CC50 at 24 h in series [1] stood at 8.7 µM. For the same molecule, the IC50 was 0.65 µM at Acetylcholinesterase (read-out: IC50), 0.308 µM on Acetylcholinesterase (read-out: pIC50 (converted)) and 0.017 µM at Cholinesterase (read-out: IC50). For the same molecule, the Ratio IC50 in series [2] is 38.3.
Regarding `COc1ccc2c(c1)CCN1CCc3ccccc3C21` (centres undefined), the CC50 at 24 h in series [1] is 775 µM; in series [3] it was 171 µM. Moreover, the IC50 on Acetylcholinesterase (read-out: IC50) and on Cholinesterase (read-out: IC50) was greater than 10000 µM throughout.
`c1ccc2c(c1)CCN1CCc3cc(OCCCCCCCCOc4ccc5c(c4)CCN4CCc6ccccc6C54)ccc3C21` (centres undefined): the CC50 at 24 h amounted to 42 µM in series [1] and 19.2 µM in series [3]. For the same molecule, the IC50 at Acetylcholinesterase (read-out: IC50) is 1.2 µM; on Cholinesterase (read-out: IC50), 0.68 µM. Besides, the Ratio IC50 in series [2] came out at 3.
Take `COc1ccc2c(c1)CC[N+]1(C)CCc3ccccc3C21` (centres undefined): the values for the IC50 at Acetylcholinesterase (read-out: IC50) and at Cholinesterase (read-out: IC50) were 8.8 µM and 6.4 µM, respectively. Further, the Ratio IC50 in series [2] was 1.4.
As to `C[N+]12CCc3ccccc3C1c1ccc(OCCCCCOc3ccc4c(c3)CC[N+]3(C)CCc5ccccc5C43)cc1CC2` (centres undefined), the values for the IC50 on Acetylcholinesterase (read-out: IC50) and on Cholinesterase (read-out: IC50) were 0.28 µM and 0.047 µM, respectively. Besides, the Ratio IC50 in series [2] amounted to 5.9.
Turning to `c1ccc2c(c1)CCN1CCc3cc(OCCCOc4ccc5c(c4)CCN4CCc6ccccc6C54)ccc3C21` (centres undefined), the CC50 at 24 h in series [1] amounted to 26.9 µM; in series [3] it was 8.94 µM. In addition, the IC50 on Acetylcholinesterase (read-out: IC50) is 4.5 µM; on Cholinesterase (read-out: IC50), 0.15 µM. Besides, the Ratio IC50 in series [2] was determined as 30.8.
With `CN1CCc2ccccc2Cc2ccc(OCCCOc3ccc4c(c3)CCN(C)CCc3ccccc3C4)cc2CC1`, the figures for the IC50 at Acetylcholinesterase (read-out: IC50) and at Cholinesterase (read-out: IC50) were 4.8 µM and 0.14 µM, respectively. Also, the Ratio IC50 in series [2] is 34.
On to `C[N+]12CCc3ccccc3C1c1ccc(OCCCCCCOc3ccc4c(c3)CC[N+]3(C)CCc5ccccc5C43)cc1CC2` (centres undefined), for which the IC50 was found to be 0.15 µM at Acetylcholinesterase (read-out: IC50) and 0.027 µM on Cholinesterase (read-out: IC50). Besides, in series [2], the Ratio IC50 amounted to 5.6.
Turning to `C[N+]12CCc3ccccc3C1c1ccc(OCCCCOc3ccc4c(c3)CC[N+]3(C)CCc5ccccc5C43)cc1CC2` (centres undefined), the IC50 on Acetylcholinesterase (read-out: IC50) stood at 0.39 µM; on Cholinesterase (read-out: IC50), 0.051 µM. Also, the Ratio IC50 in series [2] amounted to 8.8.
